In ChEMBL document CHEMBL5154815, “A Series of Substituted Bis-Aminotriazines Are Activators of the Natriuretic Peptide Receptor C” (J Med Chem, 2022):
Calls of active or inactive are those of the source. The rule behind the calls is not given here. Where a SMILES comes first, the peptide text is derived from it.

Tests used:
[1] = biological target: T1, Atrial natriuretic peptide receptor 3 (Homo sapiens) (UniProt P17342); test: Binding affinity to CM5 sensor chip immobilized human NPR-C (27 to 541 residues) assessed as maximum response by surface plasmon resonance analysis relative to control
T1 sequence (whole entry): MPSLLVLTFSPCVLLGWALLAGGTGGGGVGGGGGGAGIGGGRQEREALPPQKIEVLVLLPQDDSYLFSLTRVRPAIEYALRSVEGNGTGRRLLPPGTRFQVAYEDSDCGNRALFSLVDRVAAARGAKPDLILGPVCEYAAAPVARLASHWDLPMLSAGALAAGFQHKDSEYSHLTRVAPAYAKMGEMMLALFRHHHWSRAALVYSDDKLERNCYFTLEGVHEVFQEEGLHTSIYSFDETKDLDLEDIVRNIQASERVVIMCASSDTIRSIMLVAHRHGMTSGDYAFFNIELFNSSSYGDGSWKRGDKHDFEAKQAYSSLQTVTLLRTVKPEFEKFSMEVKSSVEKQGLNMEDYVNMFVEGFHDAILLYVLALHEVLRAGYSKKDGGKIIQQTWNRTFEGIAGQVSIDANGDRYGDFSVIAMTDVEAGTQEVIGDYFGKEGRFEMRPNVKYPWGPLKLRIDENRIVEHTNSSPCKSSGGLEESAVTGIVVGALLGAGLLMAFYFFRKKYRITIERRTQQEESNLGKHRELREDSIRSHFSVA
How it was run: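 SPR on CM5-immobilized NPR-C (27–541) in PBS-P with 1% DMSO, double-referenced. Observed Rmax was expressed as a percentage of theoretical Rmax. Theoretical Rmax was calculated from immobilized protein response, analyte and ligand molecular weights, and binding stoichiometry.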

[2] = biological target: T2, Atrial natriuretic peptide receptor 3 (Rattus norvegicus, UniProt P41740); test: Agonist activity at NPRC in rat aorta assessed as vasorelaxation by Organ bath assay; type: tissue-based
T2 sequence (P41740 whole entry): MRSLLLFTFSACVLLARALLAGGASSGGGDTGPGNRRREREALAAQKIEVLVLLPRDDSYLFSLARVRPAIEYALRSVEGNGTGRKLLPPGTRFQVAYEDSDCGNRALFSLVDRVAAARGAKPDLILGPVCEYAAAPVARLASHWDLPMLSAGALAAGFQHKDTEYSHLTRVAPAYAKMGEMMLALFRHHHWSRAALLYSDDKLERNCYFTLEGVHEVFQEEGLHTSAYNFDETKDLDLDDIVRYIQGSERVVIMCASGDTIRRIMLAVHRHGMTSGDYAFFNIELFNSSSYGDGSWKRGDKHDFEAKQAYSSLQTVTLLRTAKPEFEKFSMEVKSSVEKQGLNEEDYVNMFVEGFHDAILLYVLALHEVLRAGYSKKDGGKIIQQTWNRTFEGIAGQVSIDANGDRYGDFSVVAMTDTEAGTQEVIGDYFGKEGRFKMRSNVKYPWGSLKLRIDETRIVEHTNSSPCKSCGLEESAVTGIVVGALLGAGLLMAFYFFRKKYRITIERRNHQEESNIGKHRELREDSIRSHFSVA

[3] = biological target: T3, Atrial natriuretic peptide receptor 3 (Homo sapiens, UniProt P17342); test: Binding affinity to CM5 sensor chip immobilized human NPR-C (27 to 541 residues) assessed as dissociation constant by surface plasmon resonance analysis
T3 sequence (P17342 whole entry): T1 sequence (whole entry)

[4] = biological target: T3, Atrial natriuretic peptide receptor 3; test: Displacement of Flu-P19 probe from human NPR-C (27 to 541 residues) by fluorescence polarization analysis
How it was run: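 Competition fluorescence polarization used NPR-C extracellular domain protein (20 nM final) and Flu-P19 probe (150 pM final) in PBS-P with 1% DMSO. Ligand ranged 600–0.274 μM, and samples were assembled on ice. Read-out was at ex 485/em 520 nm, normalized to buffer+probe and protein+probe controls and blanked with buffer alone. EC50 came from curve fitting.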

[5] = Stability of compound in pooled human plasma assessed as half life measured upto 120 mins by LC/MS/MS analysis; settings: 2 h
[6] = biological target: T2, Atrial natriuretic peptide receptor 3; test: Agonist activity at NPRC in rat small mesenteric arteries assessed as vasorelaxation by Organ bath assay; type: tissue-based, Artery
[7] = Solubility of compound in PBS at 10 mM after 3 hrs by UV analysis; settings: buffer, 10000 µM
Cytochrome P450 2C19 = Cytochrome P450 2C19 (Homo sapiens, UniProt P33261); test: Inhibition of CYP2C19 in human liver microsomes using S-mephenytoin as substrate preincubated for 10 mins followed by NADPH addition and measured after 20 mins by LC/MS/MS analysis
Cytochrome P450 2C9 = Cytochrome P450 2C9 (Homo sapiens, UniProt P11712); test: Inhibition of CYP2C9 in human liver microsomes using diclofenac as substrate preincubated for 10 mins followed by NADPH addition and measured after 10 mins by LC/MS/MS analysis
[8] = biological target: T1, Atrial natriuretic peptide receptor 3 (Homo sapiens); test: Agonist activity at NPRC in human Hela cells assessed as decrease in forskolin-induced cAMP level at 100 uM relative to control; type: cell-based; parameters: scale not given: the % may be the effect or the level left
[9] = biological target: T4, Atrial natriuretic peptide receptor 3 (Mus musculus, UniProt P70180); test: Agonist activity at NPRC in wild type mouse mesenteric arteries assessed as vasorelaxation by Organ bath assay; type: tissue-based, Artery
T4 sequence (P70180 whole entry): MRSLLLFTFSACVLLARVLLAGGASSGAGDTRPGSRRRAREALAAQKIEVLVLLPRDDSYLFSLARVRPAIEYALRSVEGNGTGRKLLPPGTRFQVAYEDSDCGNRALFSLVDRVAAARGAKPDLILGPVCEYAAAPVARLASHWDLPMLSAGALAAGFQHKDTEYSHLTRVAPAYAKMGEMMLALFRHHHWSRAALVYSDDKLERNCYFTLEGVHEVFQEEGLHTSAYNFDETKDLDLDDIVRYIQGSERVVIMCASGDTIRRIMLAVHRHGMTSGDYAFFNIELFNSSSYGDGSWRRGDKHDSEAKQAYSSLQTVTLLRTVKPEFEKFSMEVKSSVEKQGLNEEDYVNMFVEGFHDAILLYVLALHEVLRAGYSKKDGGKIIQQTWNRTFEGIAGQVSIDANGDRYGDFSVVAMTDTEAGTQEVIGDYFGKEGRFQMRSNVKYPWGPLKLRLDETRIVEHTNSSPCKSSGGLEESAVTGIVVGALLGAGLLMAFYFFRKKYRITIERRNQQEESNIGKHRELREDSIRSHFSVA

[10] = biological target: T2, Atrial natriuretic peptide receptor 3; test: Agonist activity at NPRC in rat small mesenteric arteries assessed as vasorelaxation preincubated with M372049 for 15 mins followed by compound treatment by Organ bath assay; type: tissue-based, Artery
[11] = rat, hepatocytes, 20 min, 1 µM
[12] = Stability in Sprague-Dawley rat hepatocytes assessed as clearance per […] at 1 uM after 20 mins by LC-MS/MS analysis; type: ADME, cell-based, Hepatocyte
[13] = Protein binding in human plasma by equilibrium dialysis assay
[14] = biological target: T4, Atrial natriuretic peptide receptor 3; test: Agonist activity at NPRC in knock out mouse mesenteric arteries assessed as vasorelaxation by Organ bath assay; type: tissue-based, Artery
[15] = biological target: T1, Atrial natriuretic peptide receptor 3 (Homo sapiens); test: Agonist activity at NPRC in human HeLa cells assessed as decrease in forskolin-induced cAMP level at 100 nM; type: cell-based; settings: filed as agonist

Sequence of Cytochrome P450 2C19 (P33261 whole entry): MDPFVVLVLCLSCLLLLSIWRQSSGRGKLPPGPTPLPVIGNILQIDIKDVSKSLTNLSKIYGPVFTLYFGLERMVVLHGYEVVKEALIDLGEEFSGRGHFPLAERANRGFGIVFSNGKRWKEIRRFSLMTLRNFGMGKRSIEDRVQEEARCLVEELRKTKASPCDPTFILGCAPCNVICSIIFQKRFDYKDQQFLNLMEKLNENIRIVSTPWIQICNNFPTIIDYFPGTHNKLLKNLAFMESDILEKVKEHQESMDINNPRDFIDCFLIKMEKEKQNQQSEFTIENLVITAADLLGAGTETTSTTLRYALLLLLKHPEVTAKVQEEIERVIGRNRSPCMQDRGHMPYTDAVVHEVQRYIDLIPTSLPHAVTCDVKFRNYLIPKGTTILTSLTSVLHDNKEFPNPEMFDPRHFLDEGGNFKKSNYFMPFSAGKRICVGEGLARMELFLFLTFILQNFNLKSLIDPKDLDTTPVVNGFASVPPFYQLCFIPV
Sequence of Cytochrome P450 2C9 (P11712 whole entry): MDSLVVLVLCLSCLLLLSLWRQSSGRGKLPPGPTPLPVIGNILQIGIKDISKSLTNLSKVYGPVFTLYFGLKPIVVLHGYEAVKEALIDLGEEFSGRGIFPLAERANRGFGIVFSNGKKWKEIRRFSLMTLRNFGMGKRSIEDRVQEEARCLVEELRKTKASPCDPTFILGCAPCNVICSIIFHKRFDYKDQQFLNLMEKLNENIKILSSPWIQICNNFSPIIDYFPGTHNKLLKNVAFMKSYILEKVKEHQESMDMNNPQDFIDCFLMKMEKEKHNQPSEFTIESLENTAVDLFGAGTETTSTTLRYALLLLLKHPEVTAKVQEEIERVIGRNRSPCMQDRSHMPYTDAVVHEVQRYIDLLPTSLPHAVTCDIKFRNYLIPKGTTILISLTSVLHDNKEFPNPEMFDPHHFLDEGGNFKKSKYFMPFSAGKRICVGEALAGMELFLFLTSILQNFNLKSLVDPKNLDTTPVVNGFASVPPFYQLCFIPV

SMILES: CC(=O)Nc1ccc(Nc2ncnc(NC(C)(C)C(=O)OC(C)(C)C)n2)cc1
- Rmax [1]: < 20%

SMILES: CC(=O)Nc1ccc(Nc2ncnc(N[C@H](C(=O)OC(C)(C)C)C3CCCCC3)n2)cc1
- EC50 [2]: 6.24 µM
- Kd [3]: 28 µM
- EC50 [4]: 327 µM

SMILES: CC(=O)Nc1ccc(Nc2ncnc(N[C@H](CC(C)C)C(=O)OC(C)(C)C)n2)cc1
- Rmax [1]: < 20%

SMILES: CC(=O)Nc1ccc(Nc2ncnc(N[C@H](COC(C)(C)C)CC(C)C)n2)cc1
- Kd [3]: 42.2 µM

SMILES: CC(=O)Nc1ccc(Nc2ncnc(N[C@@H](CC(C)C)C(=O)OC(C)C)n2)cc1
- Kd [3]: 84.4 µM

SMILES: COC(=O)[C@H](CC(C)C)Nc1nc(Cl)nc(N[C@H]2CC[C@H](Nc3nc(Cl)nc(N[C@@H](CC(C)C)C(=O)OC)n3)CC2)n1
- EC50 [2]: 1.43 µM
- t1/2 [5]: > 1 h
- Kd [3]: 95.7 µM
- EC50 [6]: 0.97 µM
- solubility [7]: > 122.52 mg/mL
- IC50 (Cytochrome P450 2C19): 37.8 µM
- IC50 (Cytochrome P450 2C9): 4.96 µM
- Activity [8]: 31.4%
- EC50 [9]: 1.16 µM
- EC50 [10]: 0.47 µM
- t1/2 [11]: > 3.613 h
- CLH [12]: < 0.64 µL/min
- PPB [13]: 99.5%
- EC50 [14]: 2.64 µM

SMILES: CC(=O)Nc1ccc(Nc2ncnc(N[C@@H](C)C(=O)OC(C)(C)C)n2)cc1
- EC50 [2]: 78.1 µM
- EC50 [6]: 3.45 µM
- Rmax [1]: < 20%

SMILES: CC(=O)Nc1ccc(Nc2ncnc(N[C@H](C(=O)OC(C)(C)C)C(C)(C)C)n2)cc1
- Kd [3]: 201 µM

SMILES: CC(=O)Nc1ccc(Nc2ncnc(N[C@@H](CCc3ccccc3)C(=O)OC(C)(C)C)n2)cc1
- EC50 [2]: 3.76 µM
- Kd [3]: 23.8 µM

SMILES: CC(=O)Nc1ccc(Nc2ncnc(N[C@@H](CC(C)C)C(=O)OC(C)(C)C)n2)cc1
- Kd [3]: 30.8 µM
- Activity [8]: 20.6%

SMILES: CC(=O)Nc1ccc(Nc2ncnc(N[C@@H](Cc3ccc(F)cc3)C(=O)OC(C)(C)C)n2)cc1
- EC50 [2]: 4.43 µM
- Kd [3]: 23.7 µM

SMILES: CCCCS(=O)(=O)Nc1ccc(Nc2nc(Cl)nc(N[C@@H](CC(C)C)C(=O)OC(C)(C)C)n2)cc1
- Kd [3]: 25.7 µM

SMILES: CC(=O)Nc1ccc(Nc2ncnc(N[C@H](C(=O)OC(C)(C)C)C(C)C)n2)cc1
- Kd [3]: 79 µM

SMILES: CC(C)C[C@H](Nc1nc(Cl)nc(Nc2ccc(NS(=O)(=O)c3ccccc3)cc2)n1)C(=O)OC(C)(C)C
- Kd [3]: 99 µM

SMILES: CCCCS(=O)(=O)Nc1ccc(Nc2ncnc(N[C@@H](CC(C)C)C(=O)OC(C)(C)C)n2)cc1
- Kd [3]: 45.1 µM

SMILES: CC(=O)Nc1ccc(Nc2ncnc(N[C@@H](Cc3ccc(O)cc3)C(=O)OC(C)(C)C)n2)cc1
- Rmax [1]: < 20%

SMILES: CC(=O)Nc1ccc(Nc2ncnc(N[C@@H](Cc3ccccc3)C(=O)O)n2)cc1
- EC50 [4]: 60 µM

SMILES: CC(=O)Nc1ccc(Nc2ncnc(N[C@@H](Cc3ccccc3)C(=O)OC(C)(C)C)n2)cc1
- Kd [3]: 31.3 µM
- EC50 [4]: 32 µM
- Activity [8]: 9.16%

SMILES: CC(=O)Nc1ccc(Nc2ncnc(NCC(=O)OC(C)(C)C)n2)cc1
- Kd [3]: 832 µM

SMILES: CC(=O)Nc1ccc(Nc2nc(Cl)nc(N[C@@H](CC(C)C)C(=O)OC(C)(C)C)n2)cc1
- Kd [3]: 36.9 µM

SMILES: CC(=O)Nc1ccc(Nc2ncnc(N[C@@H](CC(C)C)C(=O)OC3CCCC3)n2)cc1
- Kd [3]: 25 µM

SMILES: CC[C@H](C)[C@H](NC(=O)[C@H](CCCNC(=N)N)NC(=O)[C@H](CC(=O)O)NC(=O)[C@H](CCSC)NC(=O)[C@H](CCCNC(=N)N)NC(=O)CNC(=O)CNC(=O)[C@H](Cc1ccccc1)NC(=O)[C@H](CS)NC(=O)[C@H](CO)NC(=O)[C@H](CO)NC(=O)[C@@H](N)CCCNC(=N)N)C(=O)NCC(=O)N[C@@H](C)C(=O)N[C@@H](CS)C(=O)N[C@@H](CC(N)=O)C(=O)O (H-RSSCFGGRMDRIGACN-OH)
- Activity [15]: Active
